Measured values reported in ChEMBL document CHEMBL1124476, “1-(2-aminoethyl)-6-aryl-4H- [1,2,4]triazolo[4,3-a][1,4]benzodiazepines with diuretic and natriuretic activity” (J Med Chem, 1989).

Tests used:
[1] = Diuretic activity at 40 mg/kg (screening dose-100.8 umol/kg) in […] in a one stage experiment; T/C = urine vol of treated rats / urine vol of control rats; assay type: functional
Procedure, shortened: (§1)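 40 mg/kg given by gavage in 25 mL/kg 0.9% saline with 0.5% (carboxymethyl)cellulose. Four rats per agent, two per metabolism cage; 20 controls; 5 h urine. T/C = treated/control urine volume. Stage-1 T/C of 1.66 or more leads to stage 2; product T/C1·T/C2 of 3.34 or more counts as active.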

Rattus norvegicus [2] = species on record: Rattus norvegicus; assay: […]; assay type: ADME, organism-based, Urine; design: dose 10 mg/kg, route oral; settings: in vivo, po, 10 mg/kg
Procedure, shortened: (§2)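 Male Sprague-Dawley rats, about 160 g, fasted 24 h and water withheld 1 1/2 h beforehand; food and water withheld during the test. Dosing by gavage with 25 mL/kg 0.9% saline containing 0.5% (carboxymethyl)cellulose, agent dissolved or suspended. Three cages of two rats each per dose, held in metabolism cages. Urine collected over 5 h. Volume given in mL, Na+ in mequiv. Significance versus control at P < 0.05.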

Rattus norvegicus [3] = assay: Mean excretion of chloride in conscious rats at a dose of 100 mg/kg given orally; assay type: ADME, organism-based; design: dose 100 mg/kg, route oral; settings: in vivo, po
Procedure, shortened: (§3)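 Secondary dose-response in male Sprague-Dawley rats (~160 g), fasted and hydrated as in the primary screen. Oral gavage at 0.3-100 mg/kg in 25 mL/kg saline/0.5% CMC, three cages of two rats per dose. Urine collected 5 h; Na, K, Cl, HCO3 measured. Values are mean excretion (mequiv), compared with controls at P < 0.05.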

Rattus norvegicus [4] = assay: Mean excretion of potassium in conscious rats at a dose of 30 mg/kg given orally; assay type: ADME, organism-based; design: dose 30 mg/kg, route oral; settings: in vivo, po; procedure, shortened: as §3
Rattus norvegicus [5] = assay: Mean excretion of chloride in conscious rats at a dose of 3.0 mg/kg given orally; assay type: ADME, organism-based; design: dose 3 mg/kg, route oral; settings: in vivo, po; procedure, shortened: as §3
Rattus norvegicus [6] = assay: Mean excretion of potassium in conscious rats at a dose of 1.0 mg/kg given orally; assay type: ADME, organism-based; design: dose 1 mg/kg, route oral; settings: in vivo, po; procedure, shortened: as §3
Rattus norvegicus [7] = species on record: Rattus norvegicus; assay: […]; assay type: ADME, organism-based, Urine; design: dose 0.3 mg/kg, route oral; settings: in vivo, po, 0.3 mg/kg
Procedure, shortened: (§4)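 Dose-response test in male Sprague-Dawley rats of about 160 g, fasted 24 h, with water withheld 1½ h before and during the test. Each rat got a single gavage of 25 mL/kg 0.9% saline with 0.5% carboxymethylcellulose carrying the agent (0.3–100 mg/kg range). Rats were housed two per metabolism cage, and urine was collected for 5 h. Mean urine volume (mL) was compared with controls (P < 0.05).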

Rattus norvegicus [8] = assay: Mean excretion of Cl- in conscious rats at a dose of 0.3 mg/kg given orally; assay type: ADME, organism-based, Urine; design: dose 0.3 mg/kg, route oral; settings: in vivo, po; procedure, shortened: as §4
[9] = Diuretic activity at 40 mg/kg (screening dose-82.2 umol/kg) in […] in a one stage experiment; T/C = urine vol of treated rats / urine vol of control rats; assay type: functional; procedure, shortened: as §1
Rattus norvegicus [10] = species on record: Rattus norvegicus; assay: […]; assay type: ADME, organism-based, Urine; design: dose 100 mg/kg, route oral; settings: in vivo, po, 100 mg/kg; procedure, shortened: as §2
Rattus norvegicus [11] = assay: Mean excretion of chloride in conscious rats at a dose of 1.0 mg/kg given orally; assay type: ADME, organism-based; design: dose 1 mg/kg, route oral; settings: in vivo, po; procedure, shortened: as §3
Rattus norvegicus [12] = assay: Mean excretion of sodium in conscious rats at a dose of 30 mg/kg given orally; assay type: ADME, organism-based; design: dose 30 mg/kg, route oral; settings: in vivo, po; procedure, shortened: as §2
Rattus norvegicus [13] = species on record: Rattus norvegicus; assay: […]; assay type: ADME, organism-based, Urine; design: dose 30 mg/kg, route oral; settings: in vivo, po, 30 mg/kg; procedure, shortened: as §2
Rattus norvegicus [14] = assay: Mean excretion of potassium in conscious rats at a dose of 100 mg/kg given orally; assay type: ADME, organism-based; design: dose 100 mg/kg, route oral; settings: in vivo, po; procedure, shortened: as §3
Rattus norvegicus [15] = species on record: Rattus norvegicus; assay: […]; assay type: ADME, organism-based, Urine; design: dose 1 mg/kg, route oral; settings: in vivo, po, 1 mg/kg; procedure, shortened: as §4
Rattus norvegicus [16] = assay: Mean excretion of potassium in conscious rats at a dose of 10 mg/kg given orally; assay type: ADME, organism-based; design: dose 10 mg/kg, route oral; settings: in vivo, po; procedure, shortened: as §3
Rattus norvegicus [17] = assay: Mean excretion of sodium in conscious rats at a dose of 100 mg/kg given orally; assay type: ADME, organism-based; design: dose 100 mg/kg, route oral; settings: in vivo, po; procedure, shortened: as §2
Rattus norvegicus [18] = assay: Mean excretion of chloride in conscious rats at a dose of 10 mg/kg given orally; assay type: ADME, organism-based; design: dose 10 mg/kg, route oral; settings: in vivo, po; procedure, shortened: as §3
Rattus norvegicus [19] = assay: Mean excretion of chloride in conscious rats at a dose of 30 mg/kg given orally; assay type: ADME, organism-based; design: dose 30 mg/kg, route oral; settings: in vivo, po; procedure, shortened: as §3
Rattus norvegicus [20] = assay: Mean excretion of […] in conscious rats at a dose of 1.0 mg/kg given orally; assay type: ADME, organism-based; design: dose 1 mg/kg, route oral; settings: in vivo, po; procedure, shortened: as §2
Rattus norvegicus [21] = assay: Mean excretion of sodium in conscious rats at a dose of 0.3 mg/kg given orally; assay type: ADME, organism-based; design: dose 0.3 mg/kg, route oral; settings: in vivo, po; procedure, shortened: as §2
Rattus norvegicus [22] = assay: Mean excretion of sodium in conscious rats at a dose of 10 mg/kg given orally; assay type: ADME, organism-based; design: dose 10 mg/kg, route oral; settings: in vivo, po; procedure, shortened: as §2
Rattus norvegicus [23] = assay: Mean excretion of potassium in conscious rats at a dose of 0.3 mg/kg given orally; assay type: ADME, organism-based; design: dose 0.3 mg/kg, route oral; settings: in vivo, po; procedure, shortened: as §3
Rattus norvegicus [24] = species on record: Rattus norvegicus; assay: […]; assay type: ADME, organism-based, Urine; design: dose 3 mg/kg, route oral; settings: in vivo, po, 3 mg/kg; procedure, shortened: as §2
Rattus norvegicus [25] = assay: Mean excretion of potassium in conscious rats at a dose of 3.0 mg/kg given orally; assay type: ADME, organism-based; design: dose 3 mg/kg, route oral; settings: in vivo, po; procedure, shortened: as §3
Rattus norvegicus [26] = assay: Mean excretion of sodium in conscious rats at a dose of 3.0 mg/kg given orally; assay type: ADME, organism-based; design: dose 3 mg/kg, route oral; settings: in vivo, po; procedure, shortened: as §2
[27] = Diuretic activity at 40 mg/kg (screening dose-82.2 umol/kg) in […] in a two stage experiment; T/C1.2 = urine vol of treated rats / urine vol of control rats; assay type: functional; procedure, shortened: as §1
[28] = Diuretic activity at 40 mg/kg (screening dose-73.8 umol/kg) in […] in a one stage experiment; T/C = urine vol of treated rats / urine vol of control rats; assay type: functional; procedure, shortened: as §1
[29] = Diuretic activity at 40 mg/kg (screening dose-73.8 umol/kg) in […] in a two stage experiment; T/C1.2 = urine vol of treated rats / urine vol of control rats; assay type: functional; procedure, shortened: as §1
[30] = Diuretic activity at 40 mg/kg (screening dose 88.2 umol/kg) in […] in a one stage experiment; T/C = urine vol of treated rats / urine vol of control rats; assay type: functional; procedure, shortened: as §1
[31] = Diuretic activity at 40 mg/kg (screening dose-88.2 uM/Kg) in […] in a two stage experiment; T/C1.2 = urine vol of treated rats / urine vol of control rats; assay type: functional; procedure, shortened: as §1

Structure (SMILES)	Mean urine volume (Rattus norvegicus [2]) [mL]	Mean excretion of Cl- (Rattus norvegicus [3]) [m equiv]	Mean excretion of K+ (Rattus norvegicus [4]) [m equiv]	Mean excretion of Cl- (Rattus norvegicus [5]) [m equiv]	Mean excretion of K+ (Rattus norvegicus [6]) [m equiv]	Mean urine volume (Rattus norvegicus [7]) [mL]	Mean excretion of Cl- (Rattus norvegicus [8]) [m equiv]	Mean urine volume (Rattus norvegicus [10]) [mL]	Mean excretion of Cl- (Rattus norvegicus [11]) [m equiv]	Mean excretion of Na+ (Rattus norvegicus [12]) [m equiv]	Mean urine volume (Rattus norvegicus [13]) [mL]	Mean excretion of K+ (Rattus norvegicus [14]) [m equiv]	Mean urine volume (Rattus norvegicus [15]) [mL]	Mean excretion of K+ (Rattus norvegicus [16]) [m equiv]	Mean excretion of Na+ (Rattus norvegicus [17]) [m equiv]	Mean excretion of Cl- (Rattus norvegicus [18]) [m equiv]	Mean excretion of Cl- (Rattus norvegicus [19]) [m equiv]	Mean excretion of Na+ (Rattus norvegicus [20]) [m equiv]	Mean excretion of Na+ (Rattus norvegicus [21]) [m equiv]	Mean excretion of Na+ (Rattus norvegicus [22]) [m equiv]	further results
C=C(c1ccccc1)c1nnc2n1-c1ccc(Cl)cc1C(c1ccccc1)=NC2																					T/C 1 [1]: 0.76
CN(C)CC(c1ccccc1)c1nnc2n1-c1ccc(Br)cc1C(c1ccccc1)=NC2 (centres undefined)	5.1	1.01	0.17	0.6	0.21	4.29	0.72	7.74	0.62	1.18	8.5	0.15	3.59	0.17	1.16	0.78	1.16	0.64	0.63	0.74	T/C 1 [9]: 2.17; Mean excretion of K+ (Rattus norvegicus [23]): 0.24 m equiv; Mean urine volume (Rattus norvegicus [24]): 3.4 mL; Mean excretion of K+ (Rattus norvegicus [25]): 0.17 m equiv; Mean excretion of Na+ (Rattus norvegicus [26]): 0.53 m equiv; T/C 1.2 [27]: 4.73
I.NCC(c1ccccc1)c1nnc2n1-c1ccc(Cl)cc1C(c1ccccc1)=NC2 (centres undefined)	6.21	1.57	0.28	0.73	0.32	4.34	0.81	8.43	0.79	2.01	10.47	0.27	4.45	0.27	1.63	1.09	1.72	0.76	0.77	1.08	T/C 1 [28]: 2.53; Mean excretion of K+ (Rattus norvegicus [23]): 0.28 m equiv; T/C 1.2 [29]: 5.92; Mean urine volume (Rattus norvegicus [24]): 3.92 mL; Mean excretion of K+ (Rattus norvegicus [25]): 0.22 m equiv; Mean excretion of Na+ (Rattus norvegicus [26]): 0.69 m equiv
CSc1ccc2c(c1)C(c1ccccc1)=NCc1nnc(C(CN(C)C)c3ccccc3)n1-2 (centres undefined)	6.83	2.17	0.25	0.9	0.31	3.92	0.76	14.14	0.89	1.87	10.39	0.28	5.12	0.23	2.52	1.28	1.69	0.94	0.88	1.39	T/C 1 [30]: 2.29; T/C 1.2 [31]: 6.6; Mean excretion of K+ (Rattus norvegicus [23]): 0.31 m equiv; Mean urine volume (Rattus norvegicus [24]): 5.2 mL; Mean excretion of K+ (Rattus norvegicus [25]): 0.36 m equiv; Mean excretion of Na+ (Rattus norvegicus [26]): 0.91 m equiv
